Measured values of several laboratories.
Each line is one published result; the experiments were not run side by side.
Target: Ephrin type-A receptor 8 (EPHA8, Homo sapiens, UniProt P29322)
Sequence (P29322 28-1005, as in one of the studies): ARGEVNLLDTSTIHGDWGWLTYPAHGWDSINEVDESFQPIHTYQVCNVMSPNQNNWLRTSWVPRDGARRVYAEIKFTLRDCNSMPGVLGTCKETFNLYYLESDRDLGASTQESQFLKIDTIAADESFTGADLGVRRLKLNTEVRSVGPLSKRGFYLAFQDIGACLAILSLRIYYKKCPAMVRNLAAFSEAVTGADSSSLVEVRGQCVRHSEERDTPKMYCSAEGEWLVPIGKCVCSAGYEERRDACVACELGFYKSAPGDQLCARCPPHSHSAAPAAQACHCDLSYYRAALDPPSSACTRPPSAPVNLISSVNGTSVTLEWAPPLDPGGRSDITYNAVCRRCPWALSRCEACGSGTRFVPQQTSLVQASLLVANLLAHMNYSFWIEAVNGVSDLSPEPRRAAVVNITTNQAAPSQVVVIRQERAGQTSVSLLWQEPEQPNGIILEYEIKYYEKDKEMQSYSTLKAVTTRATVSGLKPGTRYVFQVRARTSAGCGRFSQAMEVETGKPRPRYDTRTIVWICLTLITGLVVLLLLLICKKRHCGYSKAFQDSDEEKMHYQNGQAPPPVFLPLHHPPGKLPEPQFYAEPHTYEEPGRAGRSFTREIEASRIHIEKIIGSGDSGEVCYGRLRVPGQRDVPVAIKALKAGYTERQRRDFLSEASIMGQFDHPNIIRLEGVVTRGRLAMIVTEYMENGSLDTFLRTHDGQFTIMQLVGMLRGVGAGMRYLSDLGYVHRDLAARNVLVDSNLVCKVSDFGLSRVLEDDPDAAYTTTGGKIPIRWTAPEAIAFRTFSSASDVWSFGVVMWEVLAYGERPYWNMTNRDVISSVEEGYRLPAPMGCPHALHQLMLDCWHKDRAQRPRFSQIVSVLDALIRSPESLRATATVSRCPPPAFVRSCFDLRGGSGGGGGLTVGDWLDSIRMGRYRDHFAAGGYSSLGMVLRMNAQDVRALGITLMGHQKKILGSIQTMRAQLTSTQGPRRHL

CCCS(=O)(=O)Nc1ccc(F)c(C(=O)c2c[nH]c3ncc(-c4ccc(Cl)cc4)cc23)c1F — inhibition (enzyme activity, inhibitor; 1 µM): < 20%
CO[C@H]1CC[C@H](CNc2ccc(S(=O)(=O)NC(=O)c3ccc(N4CCN(CC5=C(c6ccc(Cl)cc6)CC(C)(C)CC5)CC4)cc3Oc3cnc4[nH]ccc4c3)cc2[N+](=O)[O-])CC1 — remaining binding (cell-free assay, competition with immobilised ligand; 1 µM): 84%
O=C1NC(=O)c2cc(Nc3ccc(F)cc3)c(Nc3ccc(F)cc3)cc21 — remaining signal (cell-free assay; 0.5 µM): 95.5%
Cc1sc(C(=O)NC2COC2)cc1-n1cc(NC(=O)Nc2c(F)cccc2Cl)cn1 — remaining activity (enzyme activity, inhibitor; 10 µM): 91.7%
CNC(=O)c1cc2c(Oc3ccc(NC(=O)C4(C(=O)Nc5ccc(F)cc5)CC4)cc3)ccnc2cc1OC — inhibition (enzyme activity, inhibitor, radiometric; 1 µM): 102%
COc1cc(-c2cc(-c3ccc(N4CCNCC4)cc3)cnc2C)cc(OC)c1OC — inhibition (enzyme activity, inhibitor; 1 µM): 10%
Cc1cc(NC(=O)c2cccc3cc(-c4cccc5[nH]nc(N)c45)ccc23)ccc1F — activity vs control (enzyme activity, inhibitor; 0.1 µM): 97%
COc1cc2ncnc(Nc3ccc(Oc4ccccc4)cc3C)c2cc1OC — inhibition (enzyme activity, inhibitor; 1 µM): 21%
C[C@H](NC(=O)c1cnc2n1[C@](C)(Cc1ccc(C#N)cc1)C(=O)N2c1cc(Cl)c(F)c(Cl)c1)C(=O)NC1(c2ccccn2)CC1 — remaining binding (cell-free assay, competition with immobilised ligand; 1 µM): 100%
Clc1ccc(Nc2nnc(Cc3ccncc3)c3ccccc23)cc1 — remaining signal (cell-free assay; 0.5 µM): 100%
C[C@@]1(Cc2ccc(C#N)cc2)C(=O)N(c2cc(Cl)cc(Cl)c2)c2ncc(C(=O)NC3(c4nc(C5CCC5)no4)CC3)n21 — remaining binding (cell-free assay, competition with immobilised ligand; 1 µM): 100%
CNC(=O)c1cc(Oc2ccc(NC(=O)Nc3ccc(Cl)c(C(F)(F)F)c3)cc2)ccn1 — inhibition (enzyme activity, inhibitor; 10 µM): 89%
CC/C(=N\NC(=O)NCc1cccc(O)c1)c1ccc(O)c(C)c1O — inhibition (enzyme activity, inhibitor; 0.1 µM): -0.5%
O=C(O)c1cc(-c2ccc(C3CCNCC3)cc2)c2ccc(-c3ccc(C(F)(F)F)cc3)cc2c1 — remaining binding (cell-free assay, competition with immobilised ligand; 1 µM): 100%
CCN(CC)c1ccc(C2=NNC(=O)CC2C)cc1[N+](=O)[O-] (stereo not drawn) — remaining activity (enzyme activity, inhibitor; 10 µM): 115%
O=C1Nc2ccc(Cl)cc2C1=Cc1cc(Cl)c(O)c(Cl)c1 — remaining signal (cell-free assay; 0.5 µM): 91.5%
O=C(NCc1ncc(C(F)(F)F)cc1Cl)c1ccc2c(c1)C1(CCS(=O)(=O)CC1)[C@@H](C1CC1)N2S(=O)(=O)c1ccc(F)cc1 — remaining binding (cell-free assay, competition with immobilised ligand; 1 µM): 100%
CC(C)(C)c1nc(-c2cccc(NS(=O)(=O)c3c(F)cccc3F)c2F)c(-c2ccnc(N)n2)s1 — remaining activity (enzyme activity, inhibitor, radiometric; 1 µM): 105%
c1ccc(N2CCN(Cc3nc4ccccc4[nH]3)CC2)nc1 — remaining binding (cell-free assay, competition with immobilised ligand; 1 µM): 100%
Cc1ccc(Nc2nccc(N(C)c3ccc4c(C)n(C)nc4c3)n2)cc1S(N)(=O)=O — inhibition (enzyme activity, inhibitor; 0.3 µM): 17%
O=C(Nc1cnn(-c2csc(C(=O)NC3COC3)c2)c1)Nc1ccccc1Cl — remaining activity (enzyme activity, inhibitor; 5 µM): 103%
